Reference: article PMC6360136 (Investigational new drugs, 2018)

Experiments:
PANC-1 cells = experiment: Cell viability assay; format: cell-based, human; conditions: PANC-1 cells, MTT, 48 h
[1] = system: orthotopic pancreatic PDX tumor; experiment: Ki-67 staining of PDX tumors; format: in vivo, NSG mice; conditions: PDX tumors at euthanasia, 0.25 mg/kg i.p. every other day, vs vehicle
How it was run: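 Orthotopic PDX mice received test compound 0.25 mg/kg i.p. or DMSO every other day. At endpoint, tumours were formalin-fixed and paraffin-embedded, and 5 micron sections were cut. Sections were stained for Ki-67 (proliferation) or by TUNEL (apoptosis). Ki-67 was scored as the average number of positive cells per high-power field by image analysis.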

EC46 cells = experiment: Cell viability assay; format: cell-based, human; conditions: EC46 primary pancreatic cancer cells, MTT, 48 h
[2] = Tissue distribution and pharmacokinetic study; format: in vivo; conditions: single 1 mg/kg, NSG mice
How it was run: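 Female NSG mice (4–10 weeks) received a single 1 mg/kg dose, either i.v. in 10% EtOH/5% Tween-80/85% saline or i.p. in DMSO; 3 mice per time point. Plasma and tissues were collected at 10 min and 1, 3, 8, 24 and 48 h. Tissues were homogenised in PBS, proteins precipitated in acetonitrile/methanol with harmine internal standard, and samples quantified by positive-ESI MRM LC-MS/MS against matrix calibration curves. PK parameters came from noncompartmental analysis.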

SMILES: CC[C@H](C)[C@@H]1C(=O)N2CCC[C@@H]2C(=O)O[C@H](C(C)(C)C)C[C@@H](C)C[C@@H](O)C(C)(C)C2=N[C@H](CCC(=O)N[C@@H](Cc3ccc(OC)cc3)C(=O)N(C)[C@@H](C)C(=O)N1C)CS2 [Apra S10, apratoxin S10]
- GI50 (PANC-1 cells): 2.75 nM
- decrease in the number of cells undergoing proliferation (Ki-67) [1]: > 50%
- GI50 (EC46 cells): 0.32 nM
- AUC (area under the concentration-time curve to infinity) ([2]; Brain, IP): 3067 ng·h/mL
- AUCt (area under the concentration-time curve) ([2]; Brain, IP): 727 ng·h/mL
- CL/F (clearance) ([2]; Brain, IP): 5.43 mL/min/kg
- Cmax (peak concentration) ([2]; Brain, IP): 18 ng/mL
- Ke (elimination rate constant) ([2]; Brain, IP): 0.006 h⁻¹
- MRT (mean residence time) ([2]; Brain, IP): 170.68 h
- Tmax (time to peak concentration) ([2]; Brain, IP): 0.17 h
- Vz/F (volume of distribution) ([2]; Brain, IP): 55.015 L/kg
- t1/2 (half-life) ([2]; Brain, IP): 116.95 h
- AUC (area under the concentration-time curve to infinity) ([2]; Brain, IV): 2442 ng·h/mL
- AUCt (area under the concentration-time curve) ([2]; Brain, IV): 874 ng·h/mL
- CL/F (clearance) ([2]; Brain, IV): 6.82 mL/min/kg
- Cmax (peak concentration) ([2]; Brain, IV): 63 ng/mL
- Ke (elimination rate constant) ([2]; Brain, IV): 0.009 h⁻¹
- MRT (mean residence time) ([2]; Brain, IV): 110.88 h
- Tmax (time to peak concentration) ([2]; Brain, IV): 0.17 h
- Vz/F (volume of distribution) ([2]; Brain, IV): 46.571 L/kg
- t1/2 (half-life) ([2]; Brain, IV): 78.84 h
- AUC (area under the concentration-time curve to infinity) ([2]; Kidney, IP): 5559 ng·h/mL
- AUCt (area under the concentration-time curve) ([2]; Kidney, IP): 4508 ng·h/mL
- CL/F (clearance) ([2]; Kidney, IP): 3 mL/min/kg
- Cmax (peak concentration) ([2]; Kidney, IP): 403 ng/mL
- Ke (elimination rate constant) ([2]; Kidney, IP): 0.036 h⁻¹
- MRT (mean residence time) ([2]; Kidney, IP): 25.57 h
- Tmax (time to peak concentration) ([2]; Kidney, IP): 1.00 h
- Vz/F (volume of distribution) ([2]; Kidney, IP): 5.02 L/kg
- t1/2 (half-life) ([2]; Kidney, IP): 19.34 h
- AUC (area under the concentration-time curve to infinity) ([2]; Kidney, IV): 3345 ng·h/mL
- AUCt (area under the concentration-time curve) ([2]; Kidney, IV): 3285 ng·h/mL
- CL/F (clearance) ([2]; Kidney, IV): 4.98 mL/min/kg
- Cmax (peak concentration) ([2]; Kidney, IV): 753 ng/mL
- Ke (elimination rate constant) ([2]; Kidney, IV): 0.077 h⁻¹
- MRT (mean residence time) ([2]; Kidney, IV): 9.34 h
- Tmax (time to peak concentration) ([2]; Kidney, IV): 0.17 h
- Vz/F (volume of distribution) ([2]; Kidney, IV): 3.892 L/kg
- t1/2 (half-life) ([2]; Kidney, IV): 9.03 h
- AUC (area under the concentration-time curve to infinity) ([2]; Liver, IP): 7951 ng·h/mL
- AUCt (area under the concentration-time curve) ([2]; Liver, IP): 7485 ng·h/mL
- CL/F (clearance) ([2]; Liver, IP): 2.1 mL/min/kg
- Cmax (peak concentration) ([2]; Liver, IP): 945 ng/mL
- Ke (elimination rate constant) ([2]; Liver, IP): 0.067 h⁻¹
- MRT (mean residence time) ([2]; Liver, IP): 12.77 h
- Tmax (time to peak concentration) ([2]; Liver, IP): 0.17 h
- Vz/F (volume of distribution) ([2]; Liver, IP): 1.865 L/kg
- t1/2 (half-life) ([2]; Liver, IP): 10.28 h
- AUC (area under the concentration-time curve to infinity) ([2]; Liver, IV): 6560 ng·h/mL
- AUCt (area under the concentration-time curve) ([2]; Liver, IV): 6095 ng·h/mL
- CL/F (clearance) ([2]; Liver, IV): 2.53 mL/min/kg
- Cmax (peak concentration) ([2]; Liver, IV): 1127 ng/mL
- Ke (elimination rate constant) ([2]; Liver, IV): 0.056 h⁻¹
- MRT (mean residence time) ([2]; Liver, IV): 14.08 h
- Tmax (time to peak concentration) ([2]; Liver, IV): 0.17 h
- Vz/F (volume of distribution) ([2]; Liver, IV): 2.741 L/kg
- t1/2 (half-life) ([2]; Liver, IV): 12.46 h
- AUC (area under the concentration-time curve to infinity) ([2]; Lung, IP): 3310 ng·h/mL
- AUCt (area under the concentration-time curve) ([2]; Lung, IP): 2321 ng·h/mL
- CL/F (clearance) ([2]; Lung, IP): 5.03 mL/min/kg
- Cmax (peak concentration) ([2]; Lung, IP): 210 ng/mL
- Ke (elimination rate constant) ([2]; Lung, IP): 0.023 h⁻¹
- MRT (mean residence time) ([2]; Lung, IP): 38.38 h
- Tmax (time to peak concentration) ([2]; Lung, IP): 0.17 h
- Vz/F (volume of distribution) ([2]; Lung, IP): 13.044 L/kg
- t1/2 (half-life) ([2]; Lung, IP): 29.93 h
- AUC (area under the concentration-time curve to infinity) ([2]; Lung, IV): 2768 ng·h/mL
- AUCt (area under the concentration-time curve) ([2]; Lung, IV): 2273 ng·h/mL
- CL/F (clearance) ([2]; Lung, IV): 6.02 mL/min/kg
- Cmax (peak concentration) ([2]; Lung, IV): 329 ng/mL
- Ke (elimination rate constant) ([2]; Lung, IV): 0.041 h⁻¹
- MRT (mean residence time) ([2]; Lung, IV): 24.55 h
- Tmax (time to peak concentration) ([2]; Lung, IV): 0.17 h
- Vz/F (volume of distribution) ([2]; Lung, IV): 8.837 L/kg
- t1/2 (half-life) ([2]; Lung, IV): 16.95 h
- AUC (area under the concentration-time curve to infinity) ([2]; Pancreas, IP): 60205 ng·h/mL
- AUCt (area under the concentration-time curve) ([2]; Pancreas, IP): 54532 ng·h/mL
- CL/F (clearance) ([2]; Pancreas, IP): 0.283 mL/min/kg
- Cmax (peak concentration) ([2]; Pancreas, IP): 2883 ng/mL
- Ke (elimination rate constant) ([2]; Pancreas, IP): 0.051 h⁻¹
- MRT (mean residence time) ([2]; Pancreas, IP): 17.46 h
- Tmax (time to peak concentration) ([2]; Pancreas, IP): 3.00 h
- Vz/F (volume of distribution) ([2]; Pancreas, IP): 0.323 L/kg
- t1/2 (half-life) ([2]; Pancreas, IP): 13.49 h
- AUC (area under the concentration-time curve to infinity) ([2]; Pancreas, IV): 49289 ng·h/mL
- AUCt (area under the concentration-time curve) ([2]; Pancreas, IV): 45982 ng·h/mL
- CL/F (clearance) ([2]; Pancreas, IV): 0.333 mL/min/kg
- Cmax (peak concentration) ([2]; Pancreas, IV): 2348 ng/mL
- Ke (elimination rate constant) ([2]; Pancreas, IV): 0.059 h⁻¹
- MRT (mean residence time) ([2]; Pancreas, IV): 14.80 h
- Tmax (time to peak concentration) ([2]; Pancreas, IV): 8.00 h
- Vz/F (volume of distribution) ([2]; Pancreas, IV): 0.342 L/kg
- t1/2 (half-life) ([2]; Pancreas, IV): 11.70 h
- AUC (area under the concentration-time curve to infinity) ([2]; Plasma, IP): 1292 ng·h/mL
- AUCt (area under the concentration-time curve) ([2]; Plasma, IP): 1251 ng·h/mL
- CL/F (clearance) ([2]; Plasma, IP): 12.9 mL/min/kg
- Cmax (peak concentration) ([2]; Plasma, IP): 775 ng/mL
- Ke (elimination rate constant) ([2]; Plasma, IP): 0.082 h⁻¹
- MRT (mean residence time) ([2]; Plasma, IP): 6.54 h
- Tmax (time to peak concentration) ([2]; Plasma, IP): 0.17 h
- Vz/F (volume of distribution) ([2]; Plasma, IP): 9.49 L/kg
- t1/2 (half-life) ([2]; Plasma, IP): 8.50 h
- AUC (area under the concentration-time curve to infinity) ([2]; Plasma, IV): 1303 ng·h/mL
- AUCt (area under the concentration-time curve) ([2]; Plasma, IV): 1287 ng·h/mL
- CL/F (clearance) ([2]; Plasma, IV): 12.8 mL/min/kg
- Cmax (peak concentration) ([2]; Plasma, IV): 1072 ng/mL
- Ke (elimination rate constant) ([2]; Plasma, IV): 0.089 h⁻¹
- MRT (mean residence time) ([2]; Plasma, IV): 4.20 h
- Tmax (time to peak concentration) ([2]; Plasma, IV): 0.17 h
- Vz/F (volume of distribution) ([2]; Plasma, IV): 8.616 L/kg
- t1/2 (half-life) ([2]; Plasma, IV): 7.78 h
- AUC (area under the concentration-time curve to infinity) ([2]; Salivary gland, IP): 19233 ng·h/mL
- AUCt (area under the concentration-time curve) ([2]; Salivary gland, IP): 13009 ng·h/mL
- CL/F (clearance) ([2]; Salivary gland, IP): 0.867 mL/min/kg
- Cmax (peak concentration) ([2]; Salivary gland, IP): 556 ng/mL
- Ke (elimination rate constant) ([2]; Salivary gland, IP): 0.024 h⁻¹
- MRT (mean residence time) ([2]; Salivary gland, IP): 41.75 h
- Tmax (time to peak concentration) ([2]; Salivary gland, IP): 3.00 h
- Vz/F (volume of distribution) ([2]; Salivary gland, IP): 2.2 L/kg
- t1/2 (half-life) ([2]; Salivary gland, IP): 29.33 h
- AUC (area under the concentration-time curve to infinity) ([2]; Salivary gland, IV): 26182 ng·h/mL
- AUCt (area under the concentration-time curve) ([2]; Salivary gland, IV): 23604 ng·h/mL
- CL/F (clearance) ([2]; Salivary gland, IV): 0.633 mL/min/kg
- Cmax (peak concentration) ([2]; Salivary gland, IV): 1258 ng/mL
- Ke (elimination rate constant) ([2]; Salivary gland, IV): 0.048 h⁻¹
- MRT (mean residence time) ([2]; Salivary gland, IV): 19.56 h
- Tmax (time to peak concentration) ([2]; Salivary gland, IV): 1.00 h
- Vz/F (volume of distribution) ([2]; Salivary gland, IV): 0.797 L/kg
- t1/2 (half-life) ([2]; Salivary gland, IV): 14.46 h
- AUC (area under the concentration-time curve to infinity) ([2]; Spleen, IP): 6586 ng·h/mL
- AUCt (area under the concentration-time curve) ([2]; Spleen, IP): 5011 ng·h/mL
- CL/F (clearance) ([2]; Spleen, IP): 2.53 mL/min/kg
- Cmax (peak concentration) ([2]; Spleen, IP): 253 ng/mL
- Ke (elimination rate constant) ([2]; Spleen, IP): 0.031 h⁻¹
- MRT (mean residence time) ([2]; Spleen, IP): 31.38 h
- Tmax (time to peak concentration) ([2]; Spleen, IP): 0.17 h
- Vz/F (volume of distribution) ([2]; Spleen, IP): 4.868 L/kg
- t1/2 (half-life) ([2]; Spleen, IP): 22.22 h
- AUC (area under the concentration-time curve to infinity) ([2]; Spleen, IV): 6838 ng·h/mL
- AUCt (area under the concentration-time curve) ([2]; Spleen, IV): 4686 ng·h/mL
- CL/F (clearance) ([2]; Spleen, IV): 2.43 mL/min/kg
- Cmax (peak concentration) ([2]; Spleen, IV): 195 ng/mL
- Ke (elimination rate constant) ([2]; Spleen, IV): 0.027 h⁻¹
- MRT (mean residence time) ([2]; Spleen, IV): 38.00 h
- Tmax (time to peak concentration) ([2]; Spleen, IV): 8.00 h
- Vz/F (volume of distribution) ([2]; Spleen, IV): 5.353 L/kg
- t1/2 (half-life) ([2]; Spleen, IV): 25.37 h
